Calls of active or inactive are those of the source. The rule behind the calls is not given here.
Experiments:
[1] = tested on: Saccharomyces cerevisiae; assay: Antifungal activity against Saccharomyces cerevisiae BY4741 harboring IBD2 YNL164C mutant gene by spectrophotometry; format: functional
Method in brief: (§1)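 Screen of BY4741 KanMX4 deletion strains pre-grown 3 days at 28°C in YPD with G418 (150 mg/liter), then pinned into liquid SC containing GM193663. The sensitivity screen used 2 ng/ml; the resistance screen used 62.5 ng/ml, with validation at 62.5, 125 and 500 ng/ml. OD595 was read every 24 h over 5 days at 28°C. Growth was scored relative to wild type and to drug-free controls. Retests were at least in duplicate.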

[2] = tested on: Saccharomyces cerevisiae; assay: Antifungal activity against Saccharomyces cerevisiae BY4741 harboring PRR2 YDL214C mutant gene by spectrophotometry; format: functional
Method in brief: (§2)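 Haploid MATa BY4741 KanMX4 deletion strains pinned from frozen stocks into YPD + G418 (150 mg/liter), grown 3 days at 28°C to confluence, then pin-replicated into SC liquid with no drug or sordarin derivative GM193663 (2 ng/ml sensitivity; 62.5 ng/ml resistance). 28°C, OD595 read every 24 h for 5 days; growth scored relative to wild type on same plate and to untreated mutant.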

[3] = tested on: Saccharomyces cerevisiae; assay: Antifungal activity against Saccharomyces cerevisiae BY4741 harboring PUF3 YLL013C mutant gene by spectrophotometry; format: functional; method in brief: as §2
[4] = tested on: Saccharomyces cerevisiae; assay: Antifungal activity against Saccharomyces cerevisiae BY4741 harboring SHU2 YDR078C mutant gene by spectrophotometry; format: functional; method in brief: as §2
[5] = tested on: Saccharomyces cerevisiae; assay: Antifungal activity against Saccharomyces cerevisiae BY4741 harboring MUP3 YHL036W mutant gene by spectrophotometry; format: functional; method in brief: as §2
[6] = tested on: Saccharomyces cerevisiae; assay: Antifungal activity against Saccharomyces cerevisiae BY4741 harboring BAP2 YBR068C mutant gene by spectrophotometry; format: functional; method in brief: as §1
[7] = tested on: Saccharomyces cerevisiae; assay: Antifungal activity against Saccharomyces cerevisiae BY4741 harboring MIP6 YHR015W mutant gene by spectrophotometry; format: functional; method in brief: as §1
[8] = tested on: Saccharomyces cerevisiae; assay: Antifungal activity against Saccharomyces cerevisiae BY4741 harboring MIP1 YOR330C mutant gene by spectrophotometry; format: functional; method in brief: as §1
[9] = tested on: Saccharomyces cerevisiae; assay: Antifungal activity against Saccharomyces cerevisiae BY4741 harboring HMI1 YOL095C mutant gene by spectrophotometry; format: functional; method in brief: as §1
[10] = tested on: Saccharomyces cerevisiae; assay: Antifungal activity against Saccharomyces cerevisiae BY4741 harboring ARN2 YHL047C mutant gene by spectrophotometry; format: functional; method in brief: as §1
[11] = tested on: Saccharomyces cerevisiae; assay: Antifungal activity against Saccharomyces cerevisiae BY4741 harboring ADE4 YMR300C mutant gene by spectrophotometry; format: functional; method in brief: as §1
[12] = tested on: Saccharomyces cerevisiae; assay: Antifungal activity against Saccharomyces cerevisiae BY4741 harboring ARO3 YDR035W mutant gene by spectrophotometry; format: functional; method in brief: as §1
[13] = tested on: Saccharomyces cerevisiae; assay: Antifungal activity against Saccharomyces cerevisiae BY4741 harboring SER1 YOR184W mutant gene by spectrophotometry; format: functional; method in brief: as §2
[14] = tested on: Saccharomyces cerevisiae; assay: Antifungal activity against Saccharomyces cerevisiae BY4741 harboring MHP1 YJL042W mutant gene by spectrophotometry; format: functional; method in brief: as §1
[15] = tested on: Saccharomyces cerevisiae; assay: Antifungal activity against Saccharomyces cerevisiae BY4741 harboring ECM3 YOR092W mutant gene by spectrophotometry; format: functional; method in brief: as §1
[16] = tested on: Saccharomyces cerevisiae; assay: Antifungal activity against Saccharomyces cerevisiae BY4741 harboring SEM1 YDR363W-A mutant gene by spectrophotometry; format: functional; method in brief: as §2
[17] = tested on: Saccharomyces cerevisiae; assay: Antifungal activity against Saccharomyces cerevisiae BY4741 harboring PRE9 YGR135W mutant gene by spectrophotometry; format: functional; method in brief: as §2
[18] = tested on: Saccharomyces cerevisiae; assay: Antifungal activity against Saccharomyces cerevisiae BY4741 harboring STE1 YDR410C mutant gene by spectrophotometry; format: functional; method in brief: as §2
[19] = tested on: Saccharomyces cerevisiae; assay: Antifungal activity against Saccharomyces cerevisiae BY4741 harboring FUN12 YAL035W mutant gene by spectrophotometry; format: functional; method in brief: as §1
[20] = tested on: Saccharomyces cerevisiae; assay: Antifungal activity against Saccharomyces cerevisiae BY4741 harboring MSR1 YHR091C mutant gene by spectrophotometry; format: functional; method in brief: as §2
[21] = tested on: Saccharomyces cerevisiae; assay: Antifungal activity against Saccharomyces cerevisiae BY4741 harboring MRPL3 YMR024W mutant gene by spectrophotometry; format: functional; method in brief: as §2
[22] = tested on: Saccharomyces cerevisiae; assay: Antifungal activity against Saccharomyces cerevisiae BY4741 harboring MRPL11 YDL202W mutant gene by spectrophotometry; format: functional; method in brief: as §2
[23] = tested on: Saccharomyces cerevisiae; assay: Antifungal activity against Saccharomyces cerevisiae BY4741 harboring MRP20 YDR405W mutant gene by spectrophotometry; format: functional; method in brief: as §1
[24] = tested on: Saccharomyces cerevisiae; assay: Antifungal activity against Saccharomyces cerevisiae BY4741 harboring RPS18A YDR450W mutant gene by spectrophotometry; format: functional; method in brief: as §2
[25] = tested on: Saccharomyces cerevisiae; assay: Antifungal activity against Saccharomyces cerevisiae BY4741 harboring ATP12 YJL180C mutant gene assessed as reduction in fungal growth at 2 ng/ml by spectrophotometry; format: functional, organism-based
Method in brief: (§3)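 Haploid BY4741 KanMX4 deletion strains pre-grown in YPD with G418 (150 mg/liter) for 3 days at 28°C. They were then pin-replicated into liquid SC with sordarin derivative GM193663 at 2 ng/ml, or without drug. Plates were incubated at 28°C and OD595 read every 24 h for 5 days. Growth was scored against wild type on the same plate and against the drug-free mutant. Hits were retested at least in duplicate.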

[26] = tested on: Saccharomyces cerevisiae; assay: Antifungal activity against Saccharomyces cerevisiae BY4741 harboring AFG3 YER017C mutant gene assessed as reduction in fungal growth at 2 ng/ml by spectrophotometry; format: functional, organism-based; method in brief: as §3
[27] = tested on: Saccharomyces cerevisiae; assay: Antifungal activity against Saccharomyces cerevisiae BY4741 harboring deletion mutation in dph5 gene at 300 to 500 ng/ml after 24 hrs by liquid growth assay; format: functional
[28] = tested on: Saccharomyces cerevisiae; assay: Antifungal activity against Saccharomyces cerevisiae BY4741 harboring deletion mutation in dph1 gene at 300 to 500 ng/ml after 24 hrs by liquid growth assay; format: functional
[29] = tested on: Saccharomyces cerevisiae; assay: Antifungal activity against Saccharomyces cerevisiae BY4741 harboring deletion mutation in dph1 gene at 100 ng/ml by plate assay; format: functional, organism-based
Method in brief: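 Spot test on solid SC glucose plates with or without 100 ng/ml sordarin. Drops of 10^5 cells plus 10-fold serial dilutions of each dph deletion strain were spotted alongside the parental strain. Plates were incubated at 28°C for 6 days and imaged every 24 h.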

[30] = tested on: Saccharomyces cerevisiae; assay: Antifungal activity against Saccharomyces cerevisiae BY4741 harboring YDL063C mutation in unknown gene by spectrophotometry; format: functional; method in brief: as §2
[31] = tested on: Saccharomyces cerevisiae; assay: Antifungal activity against Saccharomyces cerevisiae BY4741 harboring YKL098W mutation in unknown gene by spectrophotometry; format: functional
Method in brief: (§4)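 Deletion strains from the nonessential haploid MATa BY4741 collection (KanMX4 replacement) were grown in YPD with G418 at 28°C for 3 days, then pinned into liquid SC with or without sordarin derivative GM193663 (2 ng/ml for sensitivity, 62.5 ng/ml for resistance). Cultures were kept at 28°C and read at OD595 every 24 h for 5 days. Growth was scored against wild type on the same plate and against the drug-free control. Hits were retested at least in duplicate.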

[32] = tested on: Saccharomyces cerevisiae; assay: Antifungal activity against Saccharomyces cerevisiae BY4741 harboring YSC83 YHR017W mutant gene by spectrophotometry; format: functional; method in brief: as §4
[33] = tested on: Saccharomyces cerevisiae; assay: Antifungal activity against Saccharomyces cerevisiae BY4741 harboring YER087W mutation in unknown gene by spectrophotometry; format: functional; method in brief: as §4
[34] = tested on: Saccharomyces cerevisiae; assay: Antifungal activity against Saccharomyces cerevisiae BY4741 harboring FYV1 YDR024W mutant gene by spectrophotometry; format: functional; method in brief: as §1
[35] = tested on: Saccharomyces cerevisiae; assay: Antifungal activity against Saccharomyces cerevisiae BY4741 harboring YDR008C mutation by spectrophotometry; format: functional; method in brief: as §2
[36] = tested on: Saccharomyces cerevisiae; assay: Antifungal activity against Saccharomyces cerevisiae BY4741 harboring YBR255W mutation in unknown gene by spectrophotometry; format: functional; method in brief: as §2

Structure (SMILES): CO[C@H]1[C@@H](O)[C@H](O)[C@H](OC[C@@]23C[C@@H]4[C@H](C)CC[C@H]4[C@@]4(C=O)CC2C=C(C(C)C)[C@@]34C(=O)O)O[C@@H]1C [SORDARIN]
- MIC [1]: > 0.5 µg/mL
- MIC [2]: > 0.5 µg/mL
- MIC [3]: > 0.5 µg/mL
- MIC [4]: > 0.5 µg/mL
- MIC [5]: > 0.5 µg/mL
- MIC [6]: > 0.125 µg/mL
- MIC [7]: > 0.5 µg/mL
- MIC [8]: > 0.5 µg/mL
- MIC [9]: > 0.125 µg/mL
- MIC [10]: > 0.5 µg/mL
- MIC [11]: > 0.5 µg/mL
- MIC [12]: > 0.5 µg/mL
- MIC [13]: > 0.5 µg/mL
- MIC [14]: > 0.125 µg/mL
- MIC [15]: > 0.125 µg/mL
- MIC [16]: > 0.125 µg/mL
- MIC [17]: > 0.5 µg/mL
- MIC [18]: > 0.125 µg/mL
- MIC [19]: > 0.125 µg/mL
- MIC [20]: > 0.125 µg/mL
- MIC [21]: > 0.125 µg/mL
- MIC [22]: > 0.0625 µg/mL
- MIC [23]: > 0.5 µg/mL
- MIC [24]: > 0.0625 µg/mL
- Activity [25]: Active
- Activity [26]: Active
- Activity [27]: 50%
- Activity [28]: 50%
- MIC [29]: inactive
- MIC [30]: > 0.125 µg/mL
- MIC [31]: > 0.5 µg/mL
- MIC [32]: > 0.5 µg/mL
- MIC [33]: > 0.5 µg/mL
- MIC [34]: > 0.5 µg/mL
- MIC [35]: > 0.5 µg/mL
- MIC [36]: > 0.5 µg/mL
